Results of several laboratories.
Protocols differ between the studies behind these lines.
Target: Death-associated protein kinase 3 (DAPK3, Homo sapiens, UniProt O43293)

CNC(=O)Nc1ccc2c(c1)CC[C@@]21OC(=O)N(CC(=O)N(Cc2ccc(F)cc2)[C@@H](C)C(F)(F)F)C1=O — remaining binding (cell-free assay, competition with immobilised ligand; 1 µM): 86%
COc1ccnn2ncc(-c3ccnc(N(C)C)n3)c12 — remaining binding (binding; 1 µM): 72%
COc1ncc2cc3ccccc3nc2c1C#N — remaining binding (cell-free assay, competition with immobilised ligand; 5 µM): 98%
O=C(c1ccc(Nc2nccc(-c3cc4ccccc4s3)n2)cc1)N1CCC(N2CCCC2)CC1 — remaining binding (binding, competition with immobilised ligand; 1 µM): 11%
c1cncc(-c2cccc(Nc3nccc(NC4CCCCC4)n3)c2)c1 — remaining binding (binding, competition with immobilised ligand; 10 µM): 85%
CC(=O)Nc1c(C(C)=O)c(=O)n(C)c2nc(-c3ccc(Cl)cc3Cl)c(-c3ccc(Cl)cc3)cc12 — remaining binding (cell-free assay, competition with immobilised ligand; 1 µM): 100%
CNC(=O)[C@@H]1CC[C@@H](n2c(-c3ccc4cnccc4c3)nc3ccc(C(=O)NCc4cccc(C(N)=O)c4)cc32)C1 — remaining binding (binding, competition with immobilised ligand; 1 µM): 100%
C[C@H]1CCN(c2nccc(-c3cnn4ncccc34)n2)C1 — remaining binding (binding; 1 µM): 79%
CS(=O)(=O)N1CCCC(NC(=O)[C@H](CCC2CCCCC2)NC(=O)c2ccc(CNC(=O)c3cnc4ccccn34)cc2)C1 (stereo partly shown) — remaining binding (cell-free assay, competition with immobilised ligand; 0.1 µM): 90%
CCN1CCN(Cc2ccc(C(=O)Nc3ccc(C)c(Oc4ccc5c(c4)CC(=O)N5)c3)cc2C(F)(F)F)CC1 — remaining binding (binding, competition with immobilised ligand; 1 µM): 100%
Cc1c(NC(=O)c2cc(C(N)=O)nc3cc(F)ccc23)c(C(F)(F)F)nn1Cc1ccc(C#N)cc1 — remaining binding (cell-free assay, competition with immobilised ligand; 1 µM): 89%
Cc1cnn2ncc(-c3ccnc(N(C)C)n3)c2c1 — remaining binding (binding; 1 µM): 84%
Cc1cnc(Nc2ccc(C(=O)N3CCC(N4CCCC4)CC3)cc2)nc1-c1cc2ccccc2s1 — remaining binding (binding, competition with immobilised ligand; 1 µM): 3.4%
COc1ccc2cc(OCC3(C(=O)O)CN(C(=O)c4ccc(F)cc4)C3)ccc2c1 — remaining binding (cell-free assay, competition with immobilised ligand; 1 µM): 100%
c1cnn2ncc(-c3ccnc(N4CCC45COC5)n3)c2c1 — remaining binding (binding; 1 µM): 73%
CCCCN(CCCC)C(=O)CN1C[C@@H](c2cc(OC)c3c(c2)OCO3)[C@H](C(=O)O)[C@H]1CC(C)(C)CCC — remaining binding (cell-free assay, competition with immobilised ligand; 1 µM): 100%
N[C@@H]1CCN(c2nccc(-c3cnn4ncccc34)n2)C1 — remaining binding (binding; 1 µM): 99%
FC(F)(F)Oc1cccc(-c2cnc3ccc(-c4ccncc4)nn23)c1 — remaining binding (cell-free assay, competition with immobilised ligand; 5 µM): 67%
CN(c1nccc(-c2cnn3ncccc23)n1)C1CC1 — remaining binding (binding; 1 µM): 70%
O=C(NCC1CCOCC1)c1n[nH]cc1NC(=O)c1c(F)cccc1F — remaining binding (binding, competition with immobilised ligand; 1 µM): 94%
CN(C)c1nccc(-c2cnc3ncccn23)n1 — remaining binding (binding; 1 µM): 91%
O=C(NCCCN1CCOCC1)c1ccc(Nc2nccc(-c3cc4ccccc4s3)n2)cc1 — remaining binding (binding, competition with immobilised ligand; 1 µM): 9.7%
